This is an account of results in ChEMBL document CHEMBL1129039 (J Med Chem, 1996).

Molecules are shown by their SMILES. The source made the active and inactive calls.

Data set [1] has as its target T1, B2 bradykinin receptor (Homo sapiens, UniProt P30411).
T1 sequence (P30411 whole entry): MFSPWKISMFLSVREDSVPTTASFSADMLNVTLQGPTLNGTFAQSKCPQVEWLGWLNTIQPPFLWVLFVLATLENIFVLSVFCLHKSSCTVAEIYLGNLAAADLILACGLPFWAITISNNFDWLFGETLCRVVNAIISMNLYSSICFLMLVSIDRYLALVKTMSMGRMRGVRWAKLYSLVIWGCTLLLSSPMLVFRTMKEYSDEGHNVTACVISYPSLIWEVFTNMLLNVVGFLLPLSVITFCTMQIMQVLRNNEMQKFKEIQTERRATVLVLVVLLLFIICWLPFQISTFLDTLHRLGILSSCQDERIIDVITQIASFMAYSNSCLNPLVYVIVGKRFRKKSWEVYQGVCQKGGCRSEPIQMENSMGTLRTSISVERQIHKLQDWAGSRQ
Nature of the data set: Binding affinity towards Bradykinin receptor B2 in human S34 clone cells. It counts as cell-based.

Data set [2] can be described thus: Binding affinity towards bradykinin receptor using [3H]BK as radioligand in guinea pig ileum. Type of data set: tissue-based, Cavia porcellus. The essentials: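 Ileal membranes from Duncan-Hartley guinea pigs, 0.2 mg/mL, room temperature in 25 mM TES pH 6.8 with 1,10-phenanthroline, DTT, captopril, bacitracin, thiorphan, 0.1% BSA. […] Filtered on PEI-pretreated GF/B, washed with cold Tris pH 7.5/NaCl/BSA, scintillation counted. Mean ± SD, n = 4.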

Data set [3] addresses T2, B2 bradykinin receptor (Rattus norvegicus, UniProt P25023).
T2 sequence (P25023 whole entry): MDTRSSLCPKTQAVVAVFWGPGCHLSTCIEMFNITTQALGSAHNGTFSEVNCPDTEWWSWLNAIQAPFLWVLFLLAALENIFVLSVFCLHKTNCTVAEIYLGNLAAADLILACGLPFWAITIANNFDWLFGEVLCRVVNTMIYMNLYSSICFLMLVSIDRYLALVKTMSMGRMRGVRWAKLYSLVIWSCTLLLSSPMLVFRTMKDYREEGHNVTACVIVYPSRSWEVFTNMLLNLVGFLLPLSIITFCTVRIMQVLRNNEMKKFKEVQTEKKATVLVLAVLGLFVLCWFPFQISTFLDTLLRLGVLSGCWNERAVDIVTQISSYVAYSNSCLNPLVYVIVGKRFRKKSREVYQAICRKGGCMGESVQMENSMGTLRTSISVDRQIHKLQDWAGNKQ
Nature of the data set: In vitro Bradykinin receptor B2 antagonist activity by using rat uterus functional assay. Type of data set: tissue-based. As to conditions: for Kb: read-out: pA2 (converted). The essentials:
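Uterine horns from female Sprague-Dawley rats primed with stilbesterol (100 μg/kg) 18 h earlier. Tissue held at 1 g tension in De Jalon's solution, 31 °C, aerated. Potency by Arunlakshana-Schild analysis.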

Data set [4] has as its target B1 bradykinin receptor (Oryctolagus cuniculus). The data set can be described thus: In vitro Bradykinin receptor B1 antagonist activity in functional tissue within rabbit aorta.
Data set [5] can be described thus: In vitro stability was measured in porcine lung tissue preparation. It counts as ADME, Sus scrofa. As to conditions: pig. The essentials: (§1)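 Lung or kidney cortical membranes made by differential centrifugation and stored at -20 °C. Dilutions in PBS: porcine kidney 1:10, rat kidney 1:100, porcine lung 1:1. Compound at 1 mM in PBS, 10 μL, incubated with 90 μL diluted membranes for various times. Quenched with ethanol, centrifuged.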

The nature of data set [6]: In vitro stability was measured in human plasma tissue preparation. Type of data set: ADME.
Data set [7] can be described thus: In vitro stability was measured in porcine kidney tissue preparation. Type of data set: ADME, Sus scrofa. As to conditions: pig. The essentials:
as §1

Data set [8] in a line: In vitro stability was measured in rat kidney tissue preparation. Type of data set: ADME. The essentials:
as §1

The species entered for data set [9] is Rattus norvegicus. The data set can be described thus: Percent recovery was evaluated in rat. It counts as functional, organism-based. An outline of the steps:
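Same rat uterus preparation. […] Its pD2 is compared with the initial control pD2. The difference against concurrent control gives percentage recovery of agonist response.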

The subject of data set [10] is Oryctolagus cuniculus. The data set can be described thus: Selectivity was determined as response after administration (0.1 ug/mg/kg) to that of preantagonist response in rabbit; B2 block only. It counts as functional, organism-based.
For data set [11], the system named is Oryctolagus cuniculus. The data set can be described thus: Effective dose for bradykinin B2 activity after administration (0.03 ug/kg/min) in rabbit. It counts as functional.
The subject of data set [12] is Oryctolagus cuniculus. The data set can be described thus: Effective dose for bradykinin B1 activity after administration (10 ug/kg/min) in rabbit. Type of data set: functional.
In data set [13] the test system is Oryctolagus cuniculus. The data set can be described thus: Effective dose for bradykinin B1 activity after administration (3 ug/kg/min) in rabbit. It counts as functional.
In data set [14] the test system is Oryctolagus cuniculus. Nature of the data set: Effective dose for bradykinin B1 activity after administration (1 ug/kg/min) in rabbit. Type of data set: functional.
In data set [15] the test system is Oryctolagus cuniculus. Nature of the data set: Effective dose for bradykinin B2 activity after administration (0.01 ug/kg/min) in rabbit. Type of data set: functional.
Data set [16] relates to Oryctolagus cuniculus. Nature of the data set: Effective dose for bradykinin B2 activity after administration (0.1 ug/kg/min) in rabbit. It counts as functional.
The test system of data set [17] is Oryctolagus cuniculus. Nature of the data set: Percent inhibition after intravenously administration compound at 60 min in rabbit; expressed as percent inhibition. Type of data set: functional.
Data set [18] has as its system Rattus norvegicus. Nature of the data set: Percent inhibition after subcutaneously administration compound at 3H in rat; expressed as percent inhibition. Type of data set: functional.

As usually defined, the Ki is a measure of affinity in units of concentration, obtained from inhibition or displacement. A high value points to weaker binding. Broadly, the IC50 is the point on the concentration scale where inhibition reaches its midpoint. Read a low IC50 as inhibition by little substance. As usually defined, the half-life is the time needed for the level to fall by half in the phase considered. `NC(N)=NCCCC(N)C(=O)NC(CCCN=C(N)N)C(=O)N1CCC[C@H]1C(=O)N1C[C@H](O)C[C@H]1C(=O)NCC(=O)N[C@@H](Cc1cccs1)C(=O)N[C@@H](CO)C(=O)N1Cc2ccccc2C[C@@H]1C(=O)N(CC(=O)NC(CCCN=C(N)N)C(=O)O)C1CCCCC1` (stereo in doubt) [listing 1 of 3 here]: the inhibitory constant (Ki) in data set [1] was 0.24 nM. Besides, the “Log Ki” value in data set [2] is listed as -10.11. Further, in data set [3], the Kb is 0.49 nM. In [4], this compound gave an IC50 greater than 10000 nM. The half-life in data set [5], in data set [6], in data set [7] and in data set [8] was greater than 6 h in each case.
Take `NC(N)=NCCCC(N)C(=O)NC(CCCN=C(N)N)C(=O)N1CCC[C@H]1C(=O)N1C[C@H](O)C[C@H]1C(=O)NCC(=O)N[C@@H](Cc1cccs1)C(=O)N[C@@H](CO)C(=O)N1Cc2ccccc2C[C@@H]1C(=O)N(CC(=O)NC(CCCN=C(N)N)C(=O)O)C1CCCCC1` (stereo in doubt) [listing 2 of 3 here]: the Recovery in [9] came to 73%. The Selectivity entry in data set [10] was “inactive”.
Broadly, the pA2 is the negative logarithm of the molar antagonist concentration that doubles the agonist concentration needed for the same response. A high value points to higher antagonist potency. Take `N=C(N)NCCCCC(=O)N[C@@H](CCCNC(=N)N)C(=O)N1CCC[C@H]1C(=O)N1C[C@H](O)C[C@H]1C(=O)NCC(=O)N[C@@H](Cc1cccs1)C(=O)N[C@@H](CO)C(=O)N1Cc2ccccc2C[C@@H]1C(=O)N(CC(=O)N[C@@H](CCCNC(=N)N)C(=O)O)C1CCCCC1`: the inhibition constant Ki in [1] was 12 nM. The “Log Ki” value in data set [2] was -8.85. This compound also gave a pA2 in data set [3] of 9.09. Moreover, the half-life was greater than 6 h in [5], greater than 6 h in data set [6] and 3.9 h in data set [7].
The Inhibition is the percentage by which the read-out fell short of the control. Read a high Inhibition as a response far below the control. For `NC(N)=NCCCC(N)C(=O)NC(CCCN=C(N)N)C(=O)N1CCC[C@H]1C(=O)N1C[C@H](O)C[C@H]1C(=O)NCC(=O)N[C@@H](Cc1cccs1)C(=O)N[C@@H](CO)C(=O)N1Cc2ccccc2C[C@@H]1C(=O)N(CC(=O)NC(CCCN=C(N)N)C(=O)O)C1CCCCC1` (stereo in doubt) [listing 3 of 3 here], the ED50 came to 0.051 µg/mg/kg in [11]; 2.9 µg/mg/kg in [12]; 2.9 µg/mg/kg in [13]; 2.9 µg/mg/kg in [14]; 0.051 µg/mg/kg in [15]; 0.051 µg/mg/kg in data set [16]. The Inhibition in data set [17] and in [18] was 100% throughout.
As to `NC(N)=NCCC[C@@H](N)C(=O)N[C@@H](CCCN=C(N)N)C(=O)N1CCC[C@H]1C(=O)N1C[C@H](O)C[C@H]1C(=O)NCC(=O)N[C@@H](Cc1cccs1)C(=O)N[C@@H](CO)C(=O)N1Cc2ccccc2C[C@@H]1C(=O)N1[C@H](C(=O)N[C@@H](CCCN=C(N)N)C(=O)O)C[C@@H]2CCCC[C@@H]21` [ICATIBANT], in [3], the Kb was 0.316 nM. Further, the half-life in [5], in [6], in data set [7] and in data set [8] was greater than 6 h each time.
